The source made the active and inactive calls.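 How the source made its calls, unless noted: active means fluorescence slope higher than the sample average by over 3 SD (cut at about -0.22 in these data, passing the limit was not always enough); inactive means the rest.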

From PubChem BioAssay come the findings set out here.

The nature of experiment [1]: inhibitors of TNFa-induced NFkB p65 translocation, primary screen, imaging, HUVEC, MLSMR starter and 10KST1 sets (AID 438;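 active means inhibition above 20% together with a positive visual image hit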;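 further: compound added about 3h40 before a 20 min TNFalpha stimulation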;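 on inhibition: signal is the nuclear over cytoplasmic p65 intensity ratio per well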). The conditions noted are these: HUVEC TNFa-induced p65 nuclear translocation; cell count: measured here: nuclei count (cytotoxicity indicator), at 2.08 µM; inhibition: at 2 µM, stronger effect = higher value, 0% TNFa-plus-vehicle, 100% no-TNFa wells.
Experiment [2] is described as follows: inhibitors of E-selectin induction by TNFa, primary screen, imaging, HUVEC, immunofluorescence, MLSMR starter and 10KST1 sets (AID 487;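 active means visually confirmed hit in the image check and inhibition above 20%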;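 on inhibition: signal is fraction of cell area covered by stained E-selectin grains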;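 on nuclei count: 100% = median nuclei count of all wells on the same plate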). The note with it: HUVEC TNFalpha-induced E-selectin immunofluorescence imaging, at 2 µM; inhibition: stronger effect = higher value; nuclei count: measured here: cell number, toxicity.
Experiment [3] in a line: DUSP6 inhibitors restoring Erk phosphorylation by chemical complementation, primary imaging in DUSP6-transfected HeLa (AID 609;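 active means compounds giving at least 50% inhibition in the cell-based MKP-3 phosphatase rescue imaging test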;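 on inhibition: phospho-Erk level distribution per well compared with pooled transfected vehicle control wells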). The conditions noted are these: HeLa MKP-3 transfected, phospho-Erk imaging KS statistic, at 10 µM, cells stimulated with TPA for 15 min.
Experiment [4] has as its target Dual specificity protein phosphatase 6 (Homo sapiens) (UniProt Q16828). The experiment is described as above. The conditions noted are these: HeLa MKP-3 transfected, phospho-Erk imaging KS statistic; at 10 µM; stronger effect = higher value; cells stimulated with TPA for 15 min.
Experiment [5] concerns the target Voltage-gated potassium channel subunit beta-2 (Rattus norvegicus) (UniProt P62483). Kind of experiment: KvBeta enzyme negative modulators, primary screen, biochemical, NADPH fluorescence (AID 622).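 Further: slope of raw intensity against log time taken from 70 to 1610 s.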 The conditions noted are these: recombinant KvBeta, 4-cyanobenzaldehyde reduction, at 10 µM, stronger effect = higher value.
Experiment [6] has the same target. The experiment is described as follows: KvBeta positive modulators, primary screen, biochemical, NADPH fluorescence (AID 623;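 active means NADPH fluorescence slope more negative than the mean of all samples by about 3 SD, 99.7% confidence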;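 further: fluorescence intensity change per second fitted from 20 to 320 s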). The conditions noted are these: Recombinant KvBeta, NADPH fluorescence decrease slope, 10 min; at 10 µM; stronger effect = lower value.
Experiment [7] addresses Muscarinic acetylcholine receptor M4 (Homo sapiens) (UniProt P08173). The experiment is described as follows: compounds altering M4/GIRK thallium flux, either direction, primary screen, M4 allosteric agonist project, cell-based, HEK293 M4/GIRK, BTC-AM (AID 625;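 active means fluorescence slope after compound addition differing from the mean of all tested samples at 99.7% confidence, mostly higher but some lower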;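 further: thallium influx through GIRK channels coupled to M4 in HEK293 cells with BTC-AM dye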). The note with it: at 10 µM, actives lie on both sides. In short, it runs like this: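 Material: M4/GIRK1/GIRK2 stable HEK293 cell line. Medium: pH 7.3 thallium assay buffer. Dosing: single compound concentration, 10 µM final. Schedule: 1 h dye loading, 2 min kinetic read. Measured by: kinetic fluorescence with BTC-AM dye. Read-out: post-addition slope, 15–24 s, of baseline-normalized fluorescence. Benchmarks: carbachol and DMSO controls.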

Experiment [8] can be described thus: inhibitors of larval lipid processing in zebrafish, primary screen, whole organism, PED6 fluorescence, gall bladder and intestine (AID 686;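 active means a full or partial loss of lipid-probe fluorescence in the fish gall bladder, intestine or both, judged by eye; inactive means no fluorescence loss, or compound toxic to the fish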;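 further: larvae 5 to 7 days old with five fish per well; signal comes from phospholipase A2 cleavage of quenched PED6 carried via bile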). The note with it: Zebrafish larvae PED6 lipid processing, fluorescence scoring; screened at 20 µM (by protocol). In short, it runs like this: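 System: live zebrafish larvae aged 5-7 days, whole organism; measure: graded gall bladder and intestinal fluorescence inhibition per well; incubation: overnight exposure; reagent: ingested quenched lipid PED6 at 100 nM; signal: By-eye fluorescence microscopy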

Experiment [9] is described as follows: inhibitors of Chlamydomonas gravitaxis, primary screen, whole organism, Chlamydomonas reinhardtii, WT vs cilia-less mutant, absorbance, 96-well (AID 463189;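 active means inhibition at or above 50% relative to wild type and mutant plate controls; inactive means inhibition below 50%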;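 further: 0% = wild type cc124 cells in DMSO and 100% = ciliumless bld1 mutant cells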). The conditions noted are these: OD600 absorbance, 2 days, at 10 µM, stronger effect = higher value.
Setting [10] is: measured here: cell density z-score.
Setting [11] is: measured here: nuclear c-Myc green intensity z-score.
Setting [12] is: measured here: nuclear pErk red intensity z-score, stronger effect = higher value.

Voltage-gated potassium channel subunit beta-2 (Rattus norvegicus), sequence (P62483 whole entry, looked up): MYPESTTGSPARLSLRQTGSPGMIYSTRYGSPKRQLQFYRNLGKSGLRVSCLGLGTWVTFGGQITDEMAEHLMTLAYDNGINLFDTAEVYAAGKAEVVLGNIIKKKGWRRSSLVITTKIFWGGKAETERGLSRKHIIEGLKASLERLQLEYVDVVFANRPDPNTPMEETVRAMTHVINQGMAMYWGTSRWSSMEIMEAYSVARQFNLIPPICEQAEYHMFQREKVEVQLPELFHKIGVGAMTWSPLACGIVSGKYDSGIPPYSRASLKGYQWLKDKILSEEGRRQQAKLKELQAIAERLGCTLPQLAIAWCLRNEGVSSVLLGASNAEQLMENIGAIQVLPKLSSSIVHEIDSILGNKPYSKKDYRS
Muscarinic acetylcholine receptor M4 (Homo sapiens), sequence (P08173 whole entry, looked up): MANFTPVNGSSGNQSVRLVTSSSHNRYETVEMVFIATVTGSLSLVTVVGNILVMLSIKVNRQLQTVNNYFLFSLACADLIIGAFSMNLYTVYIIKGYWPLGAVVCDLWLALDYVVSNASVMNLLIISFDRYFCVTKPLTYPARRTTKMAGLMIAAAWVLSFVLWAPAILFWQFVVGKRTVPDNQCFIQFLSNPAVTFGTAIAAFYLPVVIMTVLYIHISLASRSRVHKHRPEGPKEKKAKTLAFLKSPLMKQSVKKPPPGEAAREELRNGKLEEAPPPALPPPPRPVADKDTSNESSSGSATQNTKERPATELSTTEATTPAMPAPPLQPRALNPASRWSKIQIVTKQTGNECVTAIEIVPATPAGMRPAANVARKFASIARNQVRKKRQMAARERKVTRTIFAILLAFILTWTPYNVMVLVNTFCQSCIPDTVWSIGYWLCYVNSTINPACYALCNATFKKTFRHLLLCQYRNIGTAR
Dual specificity protein phosphatase 6 (Homo sapiens), sequence (Q16828 whole entry, looked up): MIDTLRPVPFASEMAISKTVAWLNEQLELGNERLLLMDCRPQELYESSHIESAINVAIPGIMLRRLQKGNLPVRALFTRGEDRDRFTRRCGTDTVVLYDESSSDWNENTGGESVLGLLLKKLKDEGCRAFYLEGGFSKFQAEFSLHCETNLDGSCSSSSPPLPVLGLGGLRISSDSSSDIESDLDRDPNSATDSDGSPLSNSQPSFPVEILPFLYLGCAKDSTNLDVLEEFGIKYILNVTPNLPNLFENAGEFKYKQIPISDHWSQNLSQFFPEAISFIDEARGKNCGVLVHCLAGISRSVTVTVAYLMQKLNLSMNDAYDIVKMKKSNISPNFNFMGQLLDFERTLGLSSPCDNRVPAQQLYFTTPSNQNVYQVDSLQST

As to `COc1ccc(Nc2cc(C)nc(-n3nc(C)cc3C)n2)cc1`, the cell count in experiment [1] worked out at 454. Besides, the inhibition was 12% (inactive) in experiment [1], -182% (inactive) in [2], -3.95% (inactive) in experiment [4] and 45% (inactive) in experiment [9]. Moreover, the nuclei count in experiment [2] amounted to 127%. Moreover, the z-score is -0.499 in [3] (setting [10]), -0.357 in [3] (setting [11]) and -1.13 in experiment [3] (setting [12]). Moreover, the results for the fluorescence slope in experiment [5] and in experiment [7] were -0.427 (inactive) and 0.00507 (inactive), respectively. Besides, the NADPH fluorescence slope in experiment [6] was -2.8e-05 (inactive). Further, the result in experiment [8] was inactive.
`Cn1c(NCC(O)c2ccccc2)nc2c1c(=O)n(Cc1ccc(Cl)cc1)c(=O)n2C` (centres undefined): the cell count in [1] is 676. The inhibition in experiment [1] is 8.4% (inactive); in experiment [2] it was -18% (inactive); in experiment [4], -9.53% (inactive); in [9] it was 8.04% (inactive). For the same compound, in experiment [2], the nuclei count turned out to be 103%. In addition, the z-score in experiment [3] (setting [10]) was -0.206; in experiment [3] (setting [11]), 0.674; in experiment [3] (setting [12]), -0.257. In addition, the fluorescence slope in [5] was -0.423 (inactive); in experiment [7], 0.00426 (inactive). In addition, the NADPH fluorescence slope in [6] is -4.1e-05 (inactive). In [8], the compound was classed as inactive.
For `CC(C)C(=O)N1CCN(c2nc(-c3ccccc3)c3c(c2C#N)CC(C)(C)OC3)CC1`, the cell count in [1] came to 607. Moreover, the inhibition in [1] was -3.4% (inactive); in experiment [2], -9.6% (inactive); in experiment [4] it was -2.29% (inactive); in [9], 26.8% (inactive). In addition, the nuclei count in experiment [2] was found to be 163%. For the same compound, the z-score in experiment [3] (setting [10]) was 0.152; in experiment [3] (setting [11]), 0.868; in experiment [3] (setting [12]), -0.257. The fluorescence slope is -0.366 (inactive) in experiment [5] and 0.00797 (inactive) in [7]. For the same compound, the NADPH fluorescence slope in [6] is -2.4e-05 (inactive). Moreover, in [8], the result was inactive.
As for `Cn1c(OCc2cccnc2)nc2c1c(=O)n(Cc1ccc(Br)cc1)c(=O)n2C`, the cell count in experiment [1] came out at 723. Further, the inhibition was -15.3% (inactive) in experiment [1], -75% (inactive) in experiment [2], -5.95% (inactive) in experiment [4] and 32.6% (inactive) in experiment [9]. In experiment [2], the nuclei count is 172%. Moreover, the z-score was -1.07 in [3] (setting [10]), -0.35 in [3] (setting [11]) and 0.344 in [3] (setting [12]). Moreover, the fluorescence slope in experiment [5] is -0.475 (inactive); in [7], 0.00549 (inactive). Further, the NADPH fluorescence slope in experiment [6] was -4e-05 (inactive). For the same compound, the call in experiment [8] was inactive.
Turning to `CC(C)c1nc2n[nH]c(N)c2c2c1CCCC2`, the cell count in experiment [1] turned out to be 576. The inhibition in [1] is 2.1% (inactive); in experiment [2], -38.2% (inactive); in [4], 7.21% (inactive); in experiment [9] it was -2.96% (inactive). Moreover, in [2], the nuclei count was 148%. The z-score in [3] (setting [10]) is -0.386; in experiment [3] (setting [11]) it was 1.02; in experiment [3] (setting [12]) it was -1.27. The fluorescence slope in experiment [5] is -0.465 (inactive); in experiment [7], 0.00509 (inactive). For the same compound, the NADPH fluorescence slope in experiment [6] was -8.5e-05 (inactive). In addition, the outcome in [8] was inactive.
In the case of `CCCCOC(=O)c1ccc(NC(=O)CSc2nncn2C)cc1`, the cell count in experiment [1] worked out at 507. Besides, the inhibition in experiment [1] was -8.4% (inactive); in [2], -82.5% (inactive); in experiment [4], -0.624% (inactive); in experiment [9] it was 5.5% (inactive). In experiment [2], this compound displayed a nuclei count of 168%. Also, the z-score in [3] (setting [10]) is -0.268; in experiment [3] (setting [11]) it was -0.273; in experiment [3] (setting [12]), 0.565. The fluorescence slope is -0.456 (inactive) in [5] and 0.00538 (inactive) in experiment [7]. In experiment [6], the NADPH fluorescence slope is -6.8e-05 (inactive). Also, the call in [8] was inactive.
`COc1ccc2[nH]c(C)c(C(=O)CN3CCOCC3)c2c1`: the cell count in [1] amounted to 640. Moreover, the inhibition was 7.2% (inactive) in experiment [1], -85.7% (inactive) in [2], -1.98% (inactive) in [4] and 13.2% (inactive) in [9]. Also, the nuclei count in experiment [2] stood at 184%. Besides, the z-score is -1.08 in experiment [3] (setting [10]), 1.22 in [3] (setting [11]) and 0.499 in [3] (setting [12]). For the same compound, the fluorescence slope in experiment [5] is -0.466 (inactive); in experiment [7], 0.00952 (inactive). The NADPH fluorescence slope in experiment [6] is -6.6e-05 (inactive). Further, the result in experiment [8] was inactive.
Turning to `CN(Cc1ccccc1)c1ncnc2ccc(Br)cc12`, in experiment [1], the cell count was found to be 591. In addition, the inhibition in experiment [1] is -9.8% (inactive); in [2] it was -5.2% (inactive); in [4] it was 2.92% (inactive); in experiment [9], 18.9% (inactive). The compound further returned a nuclei count in experiment [2] of 116%. In addition, the results for the z-score in [3] (setting [10]), in experiment [3] (setting [11]) and in experiment [3] (setting [12]) were -0.293, -0.951 and 0.281, respectively. Moreover, the fluorescence slope was -0.517 (inactive) in experiment [5] and 0.00669 (inactive) in experiment [7]. The NADPH fluorescence slope in [6] is -8e-05 (inactive). Besides, the result in experiment [8] was inactive.
With `OCCOCCNc1ncnc2c1cnn2-c1ccc(Cl)cc1`, in experiment [1], the cell count turned out to be 578. The inhibition is -11.9% (inactive) in [1], -74.5% (inactive) in experiment [2], -4.59% (inactive) in [4] and 26.1% (inactive) in experiment [9]. The compound also had a nuclei count in experiment [2] of 181%. Moreover, the figures for the z-score in [3] (setting [10]), in experiment [3] (setting [11]) and in experiment [3] (setting [12]) were 0.588, -0.286 and 0.737, respectively. The fluorescence slope in [5] was -0.308 (inactive); in [7], 0.00585 (inactive). Also, in [6], the NADPH fluorescence slope is -2.8e-05 (inactive). For the same compound, the result in experiment [8] was inactive.
For `Cc1cc(N2C(=O)C(=O)/C(=C(/O)c3ccc(F)cc3)C2c2cccc(Br)c2)no1` (centres undefined), the cell count in [1] amounted to 478. Further, the inhibition in experiment [1] is 2.6% (inactive); in experiment [2], 2.7% (inactive); in experiment [4], 1.04% (inactive); in [9], 15.6% (inactive). This compound also yielded a nuclei count in experiment [2] of 145%. For the same compound, the z-score in [3] (setting [10]) is 0.015; in [3] (setting [11]) it was 0.305; in experiment [3] (setting [12]), 1.03. Besides, the values for the fluorescence slope in [5] and in experiment [7] were -0.439 (inactive) and 0.00551 (inactive), respectively. In [6], the NADPH fluorescence slope is -4.6e-05 (inactive). The compound was classed as inactive in [8].
In the case of `CCCCC(CCC(=O)Nc1ccc(C(=O)OC)cc1)C(=O)O` (centres undefined), the cell count in experiment [1] is 405. The inhibition was -4.7% (inactive) in experiment [1], -189% (inactive) in [2], 14% (inactive) in experiment [4] and 25.1% (inactive) in [9]. The compound also came in with a nuclei count in experiment [2] of 152%. Besides, the z-score is 0.378 in experiment [3] (setting [10]), -1.21 in experiment [3] (setting [11]) and -0.623 in experiment [3] (setting [12]). In addition, the fluorescence slope was -0.439 (inactive) in experiment [5] and 0.00484 (inactive) in experiment [7]. Moreover, in experiment [6], the NADPH fluorescence slope was -0.000105 (inactive). Moreover, the result in [8] was inactive.
Consider `CC(=O)NC(=O)Nc1sc(=S)n(C)c1C`, for which the cell count in experiment [1] is 329. Further, the inhibition in experiment [1] is -4.5% (inactive); in experiment [2], -21.6% (inactive); in [4] it was 9.82% (inactive); in [9], 30.1% (inactive). Besides, the nuclei count in experiment [2] is 71.6%. Moreover, the z-score was 0.847 in experiment [3] (setting [10]), -2.04 in experiment [3] (setting [11]) and 0.71 in experiment [3] (setting [12]). For the same compound, the fluorescence slope was -0.515 (inactive) in experiment [5] and 0.00528 (inactive) in experiment [7]. Also, in experiment [6], the NADPH fluorescence slope is 4.8e-06 (inactive). Besides, the compound was classed as inactive in [8].
Take `CCC(=O)Nc1nc(C)c(Oc2ccccc2)c(=O)[nH]1`: in [1], the cell count came to 696. In addition, the inhibition is -5.5% (inactive) in [1], 34.5% (inactive) in experiment [2], -9.53% (inactive) in [4] and 2.71% (inactive) in experiment [9]. In experiment [2], this compound came in with a nuclei count of 151%. Also, the z-score in [3] (setting [10]) was -0.359; in experiment [3] (setting [11]), -0.286; in experiment [3] (setting [12]), 0.522. The fluorescence slope in [5] was -0.412 (inactive); in experiment [7], 0.00483 (inactive). For the same compound, in experiment [6], the NADPH fluorescence slope was -4.2e-05 (inactive). The compound was classed as inactive in experiment [8].
